Laboratory results: ChEMBL document CHEMBL1137302 (J Med Chem, 2006)

Assays:
[1] = Bioavailability in Sprague-Dawley rat at 1 mg/kg, sc; assay type: ADME, organism-based; settings: in vivo
In short: (§1)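 Single 1 mg/kg dose given iv, sc or orally to Sprague-Dawley rats, dogs and monkeys; plasma concentrations followed over time (mean ± SEM, n = 3). Cmax, AUC, half-life, clearance and bioavailability calculated from the curves.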

[2] = Bioavailability in Sprague-Dawley rat at 1 mg/kg, po; assay type: ADME, organism-based; settings: in vivo; in short: as §1
[3] = biological target: T1, D(4) dopamine receptor (Homo sapiens, UniProt P21917); assay: Agonist activity at human D4.4 receptor in HEK293 cells coexpressing G-alpha-qo5 by FLIPR; assay type: functional, cell-based
T1 sequence (P21917 whole entry): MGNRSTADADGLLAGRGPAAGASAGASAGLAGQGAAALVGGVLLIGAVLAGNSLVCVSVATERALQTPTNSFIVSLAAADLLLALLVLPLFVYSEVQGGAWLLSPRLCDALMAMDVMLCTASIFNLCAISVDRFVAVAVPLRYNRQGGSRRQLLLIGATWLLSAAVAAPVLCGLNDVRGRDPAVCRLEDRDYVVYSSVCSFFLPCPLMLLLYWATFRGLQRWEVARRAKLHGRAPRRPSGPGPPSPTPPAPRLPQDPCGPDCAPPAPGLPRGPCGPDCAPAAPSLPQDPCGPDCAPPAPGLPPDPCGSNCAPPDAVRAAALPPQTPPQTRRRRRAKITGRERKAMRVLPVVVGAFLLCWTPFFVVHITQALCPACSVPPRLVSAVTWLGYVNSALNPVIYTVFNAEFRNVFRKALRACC

[4] = Half life in Sprague-Dawley rat at 1 mg/kg, sc; assay type: ADME, organism-based; design: dose 1 mg/kg, route subcutaneous; settings: in vivo; in short: as §1
[5] = biological target: T2, D(2) dopamine receptor (Homo sapiens, UniProt P14416); assay: Binding affinity at human D2L receptor by displacement of [125I]-7-OH-PIPAT in membranes
T2 sequence (P14416 whole entry): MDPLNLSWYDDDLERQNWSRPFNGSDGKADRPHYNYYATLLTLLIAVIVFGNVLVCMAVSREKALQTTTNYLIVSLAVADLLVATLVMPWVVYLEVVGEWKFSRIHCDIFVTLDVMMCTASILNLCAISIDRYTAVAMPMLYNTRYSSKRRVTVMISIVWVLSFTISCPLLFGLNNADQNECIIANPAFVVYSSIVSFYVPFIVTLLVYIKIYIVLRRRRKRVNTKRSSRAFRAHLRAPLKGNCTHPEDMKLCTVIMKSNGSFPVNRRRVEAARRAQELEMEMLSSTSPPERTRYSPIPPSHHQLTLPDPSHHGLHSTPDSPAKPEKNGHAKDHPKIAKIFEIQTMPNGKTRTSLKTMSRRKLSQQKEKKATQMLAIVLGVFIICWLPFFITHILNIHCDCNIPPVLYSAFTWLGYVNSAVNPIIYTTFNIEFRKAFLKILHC

[6] = biological target: T2, D(2) dopamine receptor; assay: Displacement of [125I]7-OH-PIPAT from human D2L receptor expressed in HEK293 cell membrane; assay type: cell membranes
[7] = biological target: T1, D(4) dopamine receptor; assay: Displacement of [3H]spiperone from human D4 receptor expressed in HEK293 cell membrane; assay type: cell membranes
[8] = system: Rattus norvegicus; assay: Proerectile activity in rat measured as incidence of penile erection at 0.03 umol/kg, sc; assay type: functional
In short: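 Conscious male rats dosed subcutaneously. Penile erection incidence scored over 60 min after injection; values are % ± SEM, with significance tested against control.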

[9] = biological target: T3, D(4) dopamine receptor (Homo sapiens) (UniProt P21917); assay: Activity at human D4.4 receptor in HEK293 cells co-expressing Galphaqo5 by FLIPR; assay type: functional, cell-based; settings: filed as partial agonist
T3 sequence (whole entry): T1 sequence (P21917 whole entry)

[10] = biological target: T2, D(2) dopamine receptor; assay: Agonist activity at human D2 receptor in HEK293 cells coexpressing G-alpha-qo5 by FLIPR; assay type: functional, cell-based
[11] = biological target: T1, D(4) dopamine receptor; assay: Displacement of [3H]A369508 from human D4 receptor expressed in HEK293 cell membrane; assay type: cell membranes

Row | bioavailability [1] [%] | bioavailability [2] [%] | EC50 [3] [µM] | half-life [4] [min] | Ki [5] [µM] | Ki [6] [µM] | Ki [7] [µM] | Activity [9] | EC50 [10] [µM] | Ki [11] [µM] | Structure (SMILES) | Activity [8] [%]
1 | 76 | 2 | 0.009 | 36 | 3.5 | 3.5 | 0.032 | – | – | – | Cc1cccc(C(=O)NCN2CCC(c3ccccn3)CC2)c1 | 83
2 | – | – | 0.206 | – | – | 0.027 | – | Partial agonist | > 10 | 0.0013 | COc1ccccc1C1CCN(CNC(=O)c2cccc(C)c2)CC1 | –
